{"source": "ChEMBL document CHEMBL4265907", "about": "“Design, synthesis and pharmacological evaluation of N4,N6-disubstituted pyrimidine-4,6-diamine derivatives as potent EGFR inhibitors in non-small cell lung cancer” (Eur J Med Chem, 2018)", "key": {"[1]": {"biological_target": "T1, Epidermal growth factor receptor (Homo sapiens, UniProt P00533)", "T1 sequence (P00533 whole entry)": "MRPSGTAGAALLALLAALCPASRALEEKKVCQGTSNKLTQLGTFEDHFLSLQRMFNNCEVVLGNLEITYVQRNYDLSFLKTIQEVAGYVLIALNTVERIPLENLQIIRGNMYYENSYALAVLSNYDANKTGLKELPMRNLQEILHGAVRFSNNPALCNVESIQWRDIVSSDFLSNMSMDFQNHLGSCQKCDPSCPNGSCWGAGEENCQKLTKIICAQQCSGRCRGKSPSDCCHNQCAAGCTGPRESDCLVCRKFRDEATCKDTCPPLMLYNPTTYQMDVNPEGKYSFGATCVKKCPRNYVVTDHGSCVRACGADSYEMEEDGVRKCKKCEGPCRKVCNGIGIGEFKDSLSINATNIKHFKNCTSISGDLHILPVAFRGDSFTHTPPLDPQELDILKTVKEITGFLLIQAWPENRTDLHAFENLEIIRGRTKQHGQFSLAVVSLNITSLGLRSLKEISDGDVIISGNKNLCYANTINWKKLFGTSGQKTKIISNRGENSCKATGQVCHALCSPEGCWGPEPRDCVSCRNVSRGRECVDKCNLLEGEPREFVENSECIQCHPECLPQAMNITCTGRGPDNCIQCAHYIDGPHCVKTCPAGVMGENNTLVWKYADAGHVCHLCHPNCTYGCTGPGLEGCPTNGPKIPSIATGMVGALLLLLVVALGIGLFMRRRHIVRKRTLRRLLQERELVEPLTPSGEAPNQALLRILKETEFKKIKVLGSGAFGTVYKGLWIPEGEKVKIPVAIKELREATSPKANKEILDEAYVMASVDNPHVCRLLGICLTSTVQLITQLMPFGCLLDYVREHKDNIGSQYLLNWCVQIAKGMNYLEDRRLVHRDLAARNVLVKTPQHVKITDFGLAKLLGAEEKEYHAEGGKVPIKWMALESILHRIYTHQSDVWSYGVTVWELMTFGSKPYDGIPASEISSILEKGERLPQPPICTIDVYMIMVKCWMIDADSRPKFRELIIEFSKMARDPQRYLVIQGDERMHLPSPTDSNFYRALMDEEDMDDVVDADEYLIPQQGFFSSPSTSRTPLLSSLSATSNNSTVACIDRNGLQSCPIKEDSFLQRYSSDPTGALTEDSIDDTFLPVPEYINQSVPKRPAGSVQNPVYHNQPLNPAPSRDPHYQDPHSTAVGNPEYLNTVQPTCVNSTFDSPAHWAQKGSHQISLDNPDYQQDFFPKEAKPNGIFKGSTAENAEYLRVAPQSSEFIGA", "assay": "Inhibition of EGF-induced EGFR autophosphorylation at Y1068 residues in human H3255 cells by Western blot method", "format": "cell-based", "in_short": "(§1)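 Cell lysates prepared in protein lysis buffer and cleared at 12,000 g for 10 min at 4 °C. 50 μg protein per lane was run on a gel, transferred to PVDF and immunoblotted, with GAPDH as the loading control.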"}, "[2]": {"biological_target": "T1, Epidermal growth factor receptor", "assay": "Inhibition of EGFR in human H3255 cells assessed as decrease in EGF-induced AKT phosphorylation by Western blot method", "format": "cell-based", "in_short": "as §1"}, "[3]": {"biological_target": "T1, Epidermal growth factor receptor", "assay": "Inhibition of EGFR in human H1975 cells assessed as decrease in EGF-induced AKT phosphorylation by Western blot method", "format": "cell-based", "in_short": "as §1"}, "[4]": {"test_system": "NCI-H3255", "assay": "Induction of apoptosis in human H3255 cells assessed as early apoptotic cells at 500 nM after 48 hrs by Annexin V-FITC/PI staining based flow cytometry (reference value: 3.22%)", "format": "functional"}, "[5]": {"test_system": "NCI-H3255", "assay": "Induction of apoptosis in human H3255 cells assessed as late apoptotic cells at 500 nM after 48 hrs by Annexin V-FITC/PI staining based flow cytometry (reference value: 1.77%)", "format": "functional"}, "[6]": {"test_system": "A-431", "assay": "Induction of apoptosis in human A431 cells assessed as early apoptotic cells at 500 nM after 48 hrs by Annexin V-FITC/PI staining based flow cytometry (reference value: 3.40%)", "format": "functional"}, "[7]": {"test_system": "A-431", "assay": "Induction of apoptosis in human A431 cells assessed as late apoptotic cells at 500 nM after 48 hrs by Annexin V-FITC/PI staining based flow cytometry (reference value: 2.11%)", "format": "functional"}, "[8]": {"test_system": "A-431", "assay": "Induction of apoptosis in human A431 cells assessed as necrotic cells at 500 nM after 48 hrs by Annexin V-FITC/PI staining based flow cytometry (reference value: 4.16%)", "format": "functional"}, "[9]": {"test_system": "A-431", "assay": "Induction of apoptosis in human A431 cells assessed as viable cells at 1000 nM after 48 hrs by Annexin V-FITC/PI staining based flow cytometry (reference value: 90.3%)", "format": "functional", "settings": "A-431, 48 h, read-out: Activity"}, "[10]": {"test_system": "A-431", "assay": "Induction of apoptosis in human A431 cells assessed as early apoptotic cells at 1000 nM after 48 hrs by Annexin V-FITC/PI staining based flow cytometry (reference value: 3.40%)", "format": "functional"}, "[11]": {"test_system": "HCC827", "assay": "Induction of apoptosis in human HCC827 cells assessed as late apoptotic cells at 500 nM after 48 hrs by Annexin V-FITC/PI staining based flow cytometry (reference value: 1.15%)", "format": "functional"}, "[12]": {"test_system": "HCC827", "assay": "Induction of apoptosis in human HCC827 cells assessed as viable cells at 1000 nM after 48 hrs by Annexin V-FITC/PI staining based flow cytometry (reference value: 94.6%)", "format": "functional", "settings": "HCC827, 48 h, read-out: Activity"}, "[13]": {"test_system": "HCC827", "assay": "Induction of apoptosis in human HCC827 cells assessed as early apoptotic cells at 1000 nM after 48 hrs by Annexin V-FITC/PI staining based flow cytometry (reference value: 2.83%)", "format": "functional"}, "[14]": {"test_system": "HCC827", "assay": "Induction of apoptosis in human HCC827 cells assessed as necrotic cells at 1000 nM after 48 hrs by Annexin V-FITC/PI staining based flow cytometry (reference value: 1.41%)", "format": "functional"}, "[15]": {"test_system": "NCI-H1975", "assay": "Induction of apoptosis in human NCI-H1975 cells assessed as viable cells at 250 nM after 48 hrs by Annexin V-FITC/PI staining based flow cytometry (reference value: 93.7%)", "format": "functional", "settings": "NCI-H1975, 48 h, read-out: Activity"}, "[16]": {"test_system": "NCI-H1975", "assay": "Induction of apoptosis in human NCI-H1975 cells assessed as early apoptotic cells at 250 nM after 48 hrs by Annexin V-FITC/PI staining based flow cytometry (reference value: 2.07%)", "format": "functional"}, "[17]": {"test_system": "NCI-H1975", "assay": "Induction of apoptosis in human NCI-H1975 cells assessed as early apoptotic cells at 500 nM after 48 hrs by Annexin V-FITC/PI staining based flow cytometry (reference value: 2.07%)", "format": "functional"}, "[18]": {"test_system": "NCI-H1975", "assay": "Induction of apoptosis in human NCI-H1975 cells assessed as viable cells at 1000 nM after 48 hrs by Annexin V-FITC/PI staining based flow cytometry (reference value: 93.7%)", "format": "functional", "settings": "NCI-H1975, 48 h, read-out: Activity"}, "[19]": {"test_system": "NCI-H1975", "assay": "Induction of apoptosis in human NCI-H1975 cells assessed as necrotic cells at 1000 nM after 48 hrs by Annexin V-FITC/PI staining based flow cytometry (reference value: 2.31%)", "format": "functional"}, "[20]": {"test_system": "NCI-H3255", "assay": "Induction of apoptosis in human H3255 cells assessed as viable cells after 48 hrs by Annexin V-FITC/PI staining based flow cytometry", "format": "functional, cell-based"}, "[21]": {"test_system": "A-431", "assay": "Induction of apoptosis in human A431 cells assessed as early apoptotic cells after 48 hrs by Annexin V-FITC/PI staining based flow cytometry", "format": "functional, cell-based"}, "[22]": {"test_system": "HCC827", "assay": "Induction of apoptosis in human HCC827 cells assessed as viable cells after 48 hrs by Annexin V-FITC/PI staining based flow cytometry", "format": "functional, cell-based"}, "[23]": {"test_system": "NCI-H1975", "assay": "Cell cycle arrest in human NCI-H1975 cells assessed as accumulation at G2/M phase at 100 to 500 nM after 24 hrs by propidium iodide staining based flow cytometry", "format": "functional", "in_short": "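NCI-H1975 cells (2×10^5) seeded in 6-well plates overnight, then treated 24 h at 50, 100, 250 or 500 nM; 1‰ DMSO medium as control. Cells harvested, washed in cold PBS, fixed in 70% cold ethanol at −20 °C overnight, stained with PI/RNase buffer and analysed by flow cytometry. n=3.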"}, "[24]": {"assay": "MRT (0 to t) in Sprague-Dawley rat at 30 mg/kg, po by UPLC-MS/MS analysis", "format": "ADME, organism-based", "settings": "in vivo", "in_short": "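Male and female Sprague-Dawley rats (200–220 g) were fasted 12 h and given a single oral dose of 30 mg/kg as a 0.5% CMC-Na suspension. Blood was sampled at 0.083, 0.25, 0.5, 1, 2, 4, 8 and 24 h and centrifuged at 4000 r/min for 10 min. Plasma was quantified by UPLC–MS/MS.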"}, "[25]": {"test_system": "Rattus norvegicus", "assay": "Volume of distribution in Sprague-Dawley rat at 30 mg/kg, po by UPLC-MS/MS analysis", "format": "ADME, organism-based", "settings": "in vivo", "in_short": "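Sprague-Dawley rats (four female, four male; 200-220 g) were fasted 12 h and given a single oral 30 mg/kg dose as a 0.5% CMC-Na suspension. Blood was drawn at 0.083, 0.25, 0.5, 1, 2, 4, 8 and 24 h and centrifuged at 4000 r/min for 10 min. Samples were quantified by UPLC–MS/MS; parameters are reported for n=6.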"}, "[26]": {"test_system": "Mus musculus", "assay": "Toxicity in BALB/C nude mouse xenografted with human PC9 cells at 15 to 30 mg/kg, ip qd administered for 19 days measured for 23 days", "format": "organism-based", "settings": "in vivo, 552 h", "in_short": "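Six-week-old BALB/C-nu mice were injected subcutaneously in the right flank with about 2×10^6 PC-9 cells. At a tumour size of ~0.2-0.4 cm³ they were randomised, 5 mice/group. Drug was given in DMSO:Span-80:ddH₂O 2:1:50, ip, daily at 15 or 30 mg/kg for 19 days; vehicle group included. Tumour volume = (W²×L)/2.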"}, "[27]": {"test_system": "Mus musculus", "assay": "In vivo inhibition of EGFR phosphorylation in tumor of BALB/C nude mouse xenografted with human PC9 cells at 15 to 30 mg/kg, ip qd administered for 19 days by immunoblot method", "format": "functional, organism-based"}}, "note": "The source made the active and inactive calls. No cut-off for these calls is given here."}
{"smiles": "COc1cccc(Nc2cc(Nc3cc(OC)ccc3OC)ncn2)c1", "values": [{"measurement": "inhibition", "setting": "[1]", "result": "Dose-dependent effect"}, {"measurement": "inhibition", "setting": "[2]", "result": "Dose-dependent effect"}, {"measurement": "inhibition", "setting": "[3]", "result": "Dose-dependent effect"}, {"measurement": "Activity", "setting": "[4]", "result": 11.5, "unit": "%"}, {"measurement": "Activity", "setting": "[5]", "result": 5.35, "unit": "%"}, {"measurement": "Activity", "setting": "[6]", "result": 15.1, "unit": "%"}, {"measurement": "Activity", "setting": "[7]", "result": 8.57, "unit": "%"}, {"measurement": "Activity", "setting": "[8]", "result": 5.66, "unit": "%"}, {"measurement": "viability at 1 µM", "setting": "[9]", "result": 65.3, "unit": "%"}, {"measurement": "Activity", "setting": "[10]", "result": 18.1, "unit": "%"}, {"measurement": "Activity", "setting": "[11]", "result": 7.72, "unit": "%"}, {"measurement": "viability at 1 µM", "setting": "[12]", "result": 53.4, "unit": "%"}, {"measurement": "Activity", "setting": "[13]", "result": 19.6, "unit": "%"}, {"measurement": "Activity", "setting": "[14]", "result": 12.6, "unit": "%"}, {"measurement": "viability at 0.25 µM", "setting": "[15]", "result": 56.1, "unit": "%"}, {"measurement": "Activity", "setting": "[16]", "result": 22.6, "unit": "%"}, {"measurement": "Activity", "setting": "[17]", "result": 25, "unit": "%"}, {"measurement": "viability at 1 µM", "setting": "[18]", "result": 46.4, "unit": "%"}, {"measurement": "Activity", "setting": "[19]", "result": 7.56, "unit": "%"}, {"measurement": "Activity", "setting": "[20]", "result": "Dose-dependent effect"}, {"measurement": "Activity", "setting": "[21]", "result": "Dose-dependent effect"}, {"measurement": "Activity", "setting": "[22]", "result": "Dose-dependent effect"}, {"measurement": "Activity", "setting": "[23]", "result": "Active"}, {"measurement": "MRT last", "setting": "[24]", "result": 6.66, "unit": "h"}, {"measurement": "Vd", "setting": "[25]", "result": 0.03, "unit": "L/kg"}, {"measurement": "Activity", "setting": "[26]", "result": "Non-Toxic"}, {"measurement": "inhibition", "setting": "[27]", "result": "Active"}]}
